Laboratory results as given in ChEMBL document CHEMBL3244185, “Synthesis and antiprotozoal activity of 2,5-bis(4-guanylphenyl)furans” (J Med Chem, 1977).
The source made the active and inactive calls. The calls are words filed in the database; no cut-off is given here.

What was measured:
[1] = system: Trypanosoma brucei rhodesiense; assay: Antitrypanosomal activity against Trypanosoma rhodesiense CT infected in ICR/HA Swiss mouse assessed as 30-day increase in survival time at 640 mg/kg relative to control; assay type: functional, organism-based; design: dose 640 mg/kg
Outline: (§1)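 Mice infected with T. rhodesiense, dosed per mg of compound per kg body weight, five mice per dose level. A cure means survival extended 30 days beyond untreated controls, so at most five cures per dose. Non-curative effects are given as ΔMST, the gain in mean survival time in days versus controls. Toxic deaths are flagged separately.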

[2] = system: Trypanosoma brucei rhodesiense; assay: Antitrypanosomal activity against Trypanosoma rhodesiense CT infected in ICR/HA Swiss mouse assessed as 30-day increase in survival time at 320 mg/kg relative to control; assay type: functional, organism-based; design: dose 320 mg/kg; outline: as §1
[3] = system: Trypanosoma brucei rhodesiense; assay: Antitrypanosomal activity against Trypanosoma rhodesiense CT infected in ICR/HA Swiss mouse assessed as 30-day increase in survival time at 20 mg/kg relative to control; assay type: functional, organism-based; design: dose 20 mg/kg; outline: as §1
[4] = system: Trypanosoma brucei rhodesiense; assay: Antitrypanosomal activity against Trypanosoma rhodesiense CT infected in ICR/HA Swiss mouse assessed as 30-day increase in survival time at 10 mg/kg relative to control; assay type: functional, organism-based; design: dose 10 mg/kg; outline: as §1
[5] = system: Trypanosoma brucei rhodesiense; assay: Antitrypanosomal activity against Trypanosoma rhodesiense CT infected in ICR/HA Swiss mouse assessed as 30-day increase in survival time at 40 mg/kg relative to control; assay type: functional, organism-based; design: dose 40 mg/kg; outline: as §1
[6] = system: Trypanosoma brucei rhodesiense; assay: Antitrypanosomal activity against Trypanosoma rhodesiense CT infected in ICR/HA Swiss mouse assessed as 30-day increase in survival time at 80 mg/kg relative to control; assay type: functional, organism-based; design: dose 80 mg/kg; outline: as §1
[7] = system: Trypanosoma brucei rhodesiense; assay: Antitrypanosomal activity against Trypanosoma rhodesiense CT infected in ICR/HA Swiss mouse assessed as 30-day increase in survival time at 160 mg/kg relative to control; assay type: functional, organism-based; design: dose 160 mg/kg; outline: as §1
[8] = system: Trypanosoma brucei rhodesiense; assay: Antitrypanosomal activity against Trypanosoma rhodesiense CT infected in ICR/HA Swiss mouse assessed as 30-day increase in survival time at 5 mg/kg relative to control; assay type: functional, organism-based; design: dose 5 mg/kg; outline: as §1
Plasmodium berghei [9] = assay: Antimalarial activity against Plasmodium berghei infected in mouse up to 640 mg/kg, sc administered 72 hrs post infection; assay type: functional, organism-based; design: dose 640 mg/kg
Outline: (§2)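 Antimalarial screen in P. berghei-infected mice, doses in mg/kg. The read-out is the gain in mean survival time of treated animals over untreated controls. Toxicity is recorded at the dose levels tested.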

[10] = system: Trypanosoma brucei rhodesiense; assay: Antitrypanosomal activity against Trypanosoma rhodesiense CT infected in ICR/HA Swiss mouse assessed as increase in mean survival time at 2.5 mg/kg; assay type: functional
Outline: (§3)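 Mice, five per dosage level, each dosed in mg of compound per kg body weight. ΔMST is the increase in mean survival time of treated over untreated infected controls, in days. A cure is a 30-day survival increase over controls, with at most five cures per dose. Deaths attributed to compound toxicity were scored as toxic deaths.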

[11] = system: Trypanosoma brucei rhodesiense; assay: Antitrypanosomal activity against Trypanosoma rhodesiense CT infected in ICR/HA Swiss mouse assessed as increase in mean survival time at 5 mg/kg; assay type: functional; outline: as §3
Mus musculus [12] = assay: Toxicity in ICR/HA Swiss mouse infected with Trypanosoma rhodesiense CT assessed as mortality at 20 mg/kg; assay type: organism-based; design: dose 20 mg/kg; conditions: in vivo; outline: as §3
Mus musculus [13] = assay: Toxicity in ICR/HA Swiss mouse infected with Trypanosoma rhodesiense CT assessed as mortality at 160 mg/kg; assay type: organism-based; design: dose 160 mg/kg; conditions: in vivo; outline: as §3
Mus musculus [14] = assay: Toxicity in ICR/HA Swiss mouse infected with Trypanosoma rhodesiense CT assessed as mortality at 40 mg/kg; assay type: organism-based; design: dose 40 mg/kg; conditions: in vivo; outline: as §3
Mus musculus [15] = assay: Toxicity in ICR/HA Swiss mouse infected with Trypanosoma rhodesiense CT assessed as mortality at 640 mg/kg; assay type: organism-based; design: dose 640 mg/kg; conditions: in vivo; outline: as §3
[16] = system: Trypanosoma brucei rhodesiense; assay: Antitrypanosomal activity against Trypanosoma rhodesiense CT infected in ICR/HA Swiss mouse assessed as 30-day increase in survival time at 2.5 mg/kg relative to control; assay type: functional, organism-based; design: dose 2.5 mg/kg; outline: as §1
Plasmodium berghei [17] = assay: Antimalarial activity against Plasmodium berghei infected in mouse assessed as increase in mean survival time at 640 mg/kg, sc administered 72 hrs post infection; assay type: functional; conditions: route subcutaneous
[18] = system: Trypanosoma brucei rhodesiense; assay: Antitrypanosomal activity against Trypanosoma rhodesiense CT infected in ICR/HA Swiss mouse assessed as increase in mean survival time at 1.25 mg/kg; assay type: functional; outline: as §3
Mus musculus [19] = assay: Toxicity in ICR/HA Swiss mouse infected with Trypanosoma rhodesiense CT assessed as mortality at 320 mg/kg; assay type: organism-based; design: dose 320 mg/kg; conditions: in vivo; outline: as §3
[20] = system: Trypanosoma brucei rhodesiense; assay: Antitrypanosomal activity against Trypanosoma rhodesiense CT infected in ICR/HA Swiss mouse assessed as 30-day increase in survival time at 1.25 mg/kg relative to control; assay type: functional, organism-based; design: dose 1.25 mg/kg; outline: as §1
Plasmodium berghei [21] = assay: Antimalarial activity against Plasmodium berghei infected in mouse assessed as increase in mean survival time at 320 mg/kg, sc administered 72 hrs post infection; assay type: functional; conditions: route subcutaneous
Mus musculus [22] = assay: Toxicity in mouse infected with Plasmodium berghei at 640 mg/kg, sc administered 72 hrs post infection; assay type: organism-based; design: dose 640 mg/kg, route subcutaneous; conditions: in vivo; outline: as §2
[23] = system: Trypanosoma brucei rhodesiense; assay: Antitrypanosomal activity against Trypanosoma rhodesiense CT infected in ICR/HA Swiss mouse assessed as 30-day increase in survival time at 0.83 mg/kg relative to control; assay type: functional, organism-based; design: dose 0.83 mg/kg; outline: as §1
[24] = system: Trypanosoma brucei rhodesiense; assay: Antitrypanosomal activity against Trypanosoma rhodesiense CT infected in ICR/HA Swiss mouse assessed as increase in mean survival time at 0.21 mg/kg; assay type: functional; outline: as §3
[25] = system: Trypanosoma brucei rhodesiense; assay: Antitrypanosomal activity against Trypanosoma rhodesiense CT infected in ICR/HA Swiss mouse assessed as increase in mean survival time at 0.83 mg/kg; assay type: functional; outline: as §3
[26] = system: Trypanosoma brucei rhodesiense; assay: Antitrypanosomal activity against Trypanosoma rhodesiense CT infected in ICR/HA Swiss mouse assessed as increase in mean survival time at 0.42 mg/kg; assay type: functional; outline: as §3
[27] = system: Trypanosoma brucei rhodesiense; assay: Antitrypanosomal activity against Trypanosoma rhodesiense CT infected in ICR/HA Swiss mouse assessed as increase in mean survival time at 40 mg/kg; assay type: functional; outline: as §3
[28] = system: Trypanosoma brucei rhodesiense; assay: Antitrypanosomal activity against Trypanosoma rhodesiense CT infected in ICR/HA Swiss mouse assessed as increase in mean survival time at 20 mg/kg; assay type: functional; outline: as §3

| Structure (SMILES) | Activity [2] | Activity [3] | Activity [4] | Activity [5] | Activity [6] | Activity [7] | Activity [8] | Activity (Plasmodium berghei [9]) | also measured |
| --- | --- | --- | --- | --- | --- | --- | --- | --- | --- |
| N[C+](N)c1ccc(-c2ccc(-c3ccc([C+](N)N)cc3)o2)cc1 | Active | Active | Active | Active | Active | Active | Active | inactive | Activity [1]: Active |
| Cc1c(-c2ccc([C+](N)N)cc2)oc(-c2ccc([C+](N)N)cc2)c1C | Active | Active | Active | Active | Active | Active | Active | inactive | – |
| CN1CCCN[C+]1c1ccc(-c2ccc(-c3ccc([C+]4NCCCN4C)cc3)o2)cc1.[Cl-].[Cl-] | – | – | – | – | – | – | – | inactive | Survival [10]: 0.3 days; Survival [11]: 0.7 days; Activity (Mus musculus [12]): Toxic; Activity (Mus musculus [13]): Toxic; Activity (Mus musculus [14]): Toxic; Activity (Mus musculus [15]): Toxic |
| N=C(N)c1ccc(/C=C/c2ccc(C(=N)N)cc2)cc1 | Active | Active | Active | Active | Active | Active | Active | – | Activity [1]: Active; Activity [16]: Active |
| [Cl-].[Cl-].c1cc([C+]2NCCN2)ccc1-c1ccc(-c2ccc([C+]3NCCN3)cc2)o1 | Active | – | – | Active | Active | Active | – | – | Survival (Plasmodium berghei [17]): 5 days |
| CN1CCCN(C)[C+]1c1ccc(-c2ccc(-c3ccc([C+]4N(C)CCCN4C)cc3)o2)cc1.[Cl-].[Cl-] | – | – | – | – | – | – | – | inactive | Activity (Mus musculus [13]): Toxic; Activity (Mus musculus [14]): Toxic; Activity (Mus musculus [15]): Toxic |
| Cc1c(-c2ccc([C+]3NCCCN3)cc2)oc(-c2ccc([C+]3NCCCN3)cc2)c1C.[Cl-].[Cl-] | – | Active | Active | Active | Active | – | – | inactive | Survival [18]: 3.2 days; Activity (Mus musculus [19]): Toxic; Activity (Mus musculus [15]): Toxic |
| N[C+](N)c1ccc(-c2cc(Cl)c(-c3ccc([C+](N)N)cc3)o2)cc1 | – | Active | Active | – | – | – | Active | inactive | Activity [20]: Active; Activity [16]: Active |
| Cl.Cl.c1cc(-c2ccc(-c3ccc(C4=NCCCN4)cc3)o2)ccc1C1=NCCCN1 | – | Active | – | Active | Active | Active | – | – | Survival (Plasmodium berghei [21]): 12 days; Activity (Mus musculus [22]): Toxic |
| Cc1cc(-c2ccc([C+](N)N)cc2)oc1-c1ccc([C+](N)N)cc1 | Active | Active | Active | Active | Active | Active | Active | inactive | Activity [20]: Active; Activity [16]: Active; Activity [23]: Active |
| CCN(CC)CCCN[C+](N)c1ccc(-c2ccc(-c3ccc([C+](N)NCCCN(CC)CC)cc3)o2)cc1 | – | – | – | – | – | – | – | inactive | – |
| Cc1c(-c2ccc([C+]3NCC(C)N3)cc2)oc(-c2ccc([C+]3NCC(C)N3)cc2)c1C (stereo unspecified) | – | – | – | – | – | – | – | inactive | – |
| CC1CN[C+](c2ccc(-c3ccc(-c4ccc([C+]5NCC(C)N5)cc4)o3)cc2)N1.[Cl-].[Cl-] (stereo unspecified) | Active | – | – | – | Active | Active | – | inactive | Survival [10]: 0.6 days; Survival [11]: 3.2 days; Activity [1]: Active |
| N=C(N)c1ccc(/C=C/c2ccc(C(=N)N)cc2O)cc1 | Active | Active | Active | Active | Active | Active | Active | – | Activity [1]: Active; Activity [16]: Active |
| Cc1c(-c2ccc([C+](N)N)cc2)oc(-c2ccc([C+](N)N)cc2)c1Cl.[Cl-].[Cl-] | Active | Active | Active | Active | Active | Active | Active | inactive | Survival [24]: 2.1 days |
| N[C+](N)c1ccc(-c2oc(-c3ccc([C+](N)N)cc3)c(Cl)c2Cl)cc1.[Cl-].[Cl-] | Active | Active | Active | Active | Active | Active | – | inactive | Survival [10]: 6.2 days; Survival [18]: 2 days; Survival [25]: 0.8 days; Survival [24]: 0.2 days; Survival [26]: 0.4 days |
| Cc1c(-c2ccc([C+]3NCCN3)cc2)oc(-c2ccc([C+]3NCCN3)cc2)c1C.[Cl-].[Cl-] | Active | Active | – | Active | Active | Active | – | inactive | Survival [10]: 18 days; Survival [18]: 1.8 days; Activity [1]: Active |
| N=C(N)c1ccc(OCCCCCOc2ccc(C(=N)N)cc2)cc1 | Active | Active | Active | Active | Active | Active | Active | – | Activity [1]: Active |
| CN1CCN(C)[C+]1c1ccc(-c2ccc(-c3ccc([C+]4N(C)CCN4C)cc3)o2)cc1.[Cl-].[Cl-] | – | – | – | – | – | – | – | inactive | Activity (Mus musculus [13]): Toxic; Activity (Mus musculus [14]): Toxic; Activity (Mus musculus [15]): Toxic |
| CN1CCN[C+]1c1ccc(-c2ccc(-c3ccc([C+]4NCCN4C)cc3)o2)cc1.[Cl-].[Cl-] | – | – | – | – | Active | – | – | inactive | Activity (Mus musculus [19]): Toxic; Survival [27]: 5.5 days; Activity (Mus musculus [13]): Toxic; Survival [28]: 1.1 days; Activity (Mus musculus [15]): Toxic |
| NNC(=O)c1ccc(-c2ccc(-c3ccc(C(=O)NN)cc3)o2)cc1 | – | – | – | – | – | – | – | inactive | – |
